# Reference: ChEMBL document CHEMBL1156295, “In vitro and in vivo photocytotoxicity of boron dipyrromethene derivatives for photodynamic therapy” (J Med Chem, 2010)
# How the values were obtained:
# Format in all cases: functional, cell-based
# [1] = test system: HL-60; experiment: Cytotoxicity against human HL60 cells after 24 hrs by MTT assay; settings: HL-60, 24 h
# Procedure, shortened: (§1)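 HL60 at 15000 cells/well; HSC-2 and HK1 at 3000 cells/well, adhered overnight; phenol-red-free medium with 10% FBS. Compound tested at 0.001–100.0 μM from DMSO stock; controls 0.01% DMSO. After 2 h, irradiated with broad-spectrum light at 6.8 mW/cm2, or dark. After 24 h, MTT 4 h at 37 °C, formazan in DMSO, A570. Three determinations, mean ± SD.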
# [2] = test system: HSC-2; experiment: Phototoxicity against human HSC2 cells irradiated with 4.1 J/cm^2 broad spectrum light treated 2 hrs before irradiation measured after 24 hrs by MTT assay; settings: HSC-2, light or radiation study; procedure, shortened: as §1
# [3] = Phototoxicity against human HK1 cells irradiated with 4.1 J/cm^2 broad spectrum light treated 2 hrs before irradiation measured after 24 hrs by MTT assay; settings: HK-1, light or radiation study; procedure, shortened: as §1
# [4] = test system: HSC-2; experiment: Cytotoxicity against human HSC2 cells after 24 hrs by MTT assay; settings: HSC-2, 24 h; procedure, shortened: as §1
# [5] = Cytotoxicity against human HK1 cells after 24 hrs by MTT assay; settings: HK-1, 24 h; procedure, shortened: as §1
# [6] = test system: HL-60; experiment: Phototoxicity against human HL60 cells irradiated with 4.1 J/cm^2 broad spectrum light treated 2 hrs before irradiation measured after 24 hrs by MTT assay; settings: HL-60, light or radiation study; procedure, shortened: as §1
Structure (SMILES),IC50 [1] [µM],IC50 [2] [µM],IC50 [3] [µM],IC50 [4] [µM],IC50 [5] [µM],IC50 [6] [µM]
CCCCOC(=O)/C=C/C1=C(C)C2=Cc3c(C)cc(C)n3[B-](F)(F)[N+]2=C1C,> 100,0.6,1.1,> 100,99.6,0.49
CC1=C(S(=O)(=O)O)C(C)=[N+]2C1=C(c1ccc(I)cc1)c1c(C)c(S(=O)(=O)O)c(C)n1[B-]2(F)F,> 100,59.4,59,> 100,> 100,54.3
CC1=C(/C=C/S(=O)(=O)O)C(C)=[N+]2C1=Cc1c(C)cc(C)n1[B-]2(F)F,> 100,> 100,> 100,> 100,> 100,> 100
CC1=CC(C)=[N+]2C1=Cc1c(C)cc(C)n1[B-]2(F)F,> 100,8.7,6.2,> 100,76.8,4.4
CC1=C(/C=C/C(=O)O)C(C)=[N+]2C1=Cc1c(C)cc(C)n1[B-]2(F)F,> 100,> 100,> 100,> 100,> 100,> 100
COC(=O)C1=CCCCC1C1=C(C)C2=Cc3c(C)cc(C)n3[B-](F)(F)[N+]2=C1C (configuration not stated),> 100,4.1,5,> 100,> 100,4.9
CC1=CC(C)=[N+]2C1=C(c1ccc(I)cc1)c1c(C)cc(C)n1[B-]2(F)F,> 100,5.1,5.7,> 100,> 100,2.7
COC(=O)/C=C/C1=C(C)C2=Cc3c(C)c(/C=C/C(=O)OC)c(C)n3[B-](F)(F)[N+]2=C1C,> 100,11.1,8.5,> 100,> 100,5.2
CC1=C(C=O)C(C)=[N+]2C1=Cc1c(C)cc(C)n1[B-]2(F)F,> 100,> 100,> 100,> 100,> 100,> 100
COC(=O)/C=C/C1=C(C)C2=Cc3c(C)cc(C)n3[B-](F)(F)[N+]2=C1C,> 100,5.4,5.3,> 100,> 100,4.8
CCCCOC(=O)/C=C/C1=C(C)C2=Cc3c(C)c(/C=C/C(=O)OCCCC)c(C)n3[B-](F)(F)[N+]2=C1C,> 100,37.7,> 100,> 100,> 100,57.7
CC1=C(I)C(C)=[N+]2C1=C(c1ccc(I)cc1)c1c(C)c(I)c(C)n1[B-]2(F)F,10,0.5,0.69,10,95.5,0.42
COC(=O)C1=CCCC1C1=C(C)C2=Cc3c(C)c(C4CCC=C4C(=O)OC)c(C)n3[B-](F)(F)[N+]2=C1C (configuration not stated),> 100,,4.8,,> 100,3.8
CC1=C(I)C(C)=[N+]2C1=Cc1c(C)c(I)c(C)n1[B-]2(F)F,> 100,0.64,0.57,> 100,> 100,0.062
